Reference: ChEMBL document CHEMBL5360543, “Designed multiple ligands for the treatment of type 2 diabetes mellitus and its complications: Discovery of (5-arylidene-4-oxo-2-thioxothiazolidin-3-yl)alkanoic acids active as novel dual-targeted PTP1B/AKR1B1 inhibitors” (Eur J Med Chem, 2023)
Calls of active or inactive are those of the source. The calls are words filed in the database; no cut-off is given here.

Columns and labels:
[1] = target: T1, Aldo-keto reductase family 1 member B1 (Homo sapiens, UniProt P15121); assay: Inhibition of human recombinant AKR1B1 expressed in Escherichia coli BL21(DE3)pLysS using L-idose as substrate by NADPH oxidation based absorbance analysis
[2] = target: T2, Tyrosine-protein phosphatase non-receptor type 1 (Homo sapiens) (UniProt P18031); assay: Inhibition of N-terminal polyHis-tagged human PTP1B1 (1 to 303 residues) expressed in Escherichia coli BL21(DE3)pLysS assessed as enzyme residual activity using pNPP as substrate at 5 uM by spectrophotometric analysis
T2 sequence (whole entry): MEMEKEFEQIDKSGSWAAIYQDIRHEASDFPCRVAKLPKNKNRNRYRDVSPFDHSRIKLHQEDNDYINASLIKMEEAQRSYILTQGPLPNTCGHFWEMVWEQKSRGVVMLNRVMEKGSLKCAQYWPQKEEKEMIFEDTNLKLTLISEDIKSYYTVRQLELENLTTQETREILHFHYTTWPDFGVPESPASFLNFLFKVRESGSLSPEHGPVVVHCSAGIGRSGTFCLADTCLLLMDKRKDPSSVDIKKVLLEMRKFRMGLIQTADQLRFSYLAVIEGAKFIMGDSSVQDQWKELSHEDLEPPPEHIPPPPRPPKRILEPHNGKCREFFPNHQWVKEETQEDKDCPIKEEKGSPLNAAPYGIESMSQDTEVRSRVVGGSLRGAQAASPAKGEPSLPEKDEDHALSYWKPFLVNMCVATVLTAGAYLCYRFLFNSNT
Procedure, shortened: (§1)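 His-tagged human PTP1B (1–303) from E. coli BL21(DE3)pLysS, assayed in 0.075 M β,β-dimethylglutarate pH 7.0 with 1 mM EDTA, 0.1 mM DTT and pNPP. Reaction stopped with 0.1 M KOH; p-nitrophenol read at 400 nm. IC50 from 15–16 inhibitor concentrations in triplicate, normalized to control, fitted by nonlinear regression. Single-point residual activity at 5 µM.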

[3] = target: T1, Aldo-keto reductase family 1 member B1; assay: Ratio of Ki for human recombinant AKR1B1 expressed in Escherichia coli BL21(DE3)pLysS assessed as apparent dissociation constant for EI complex to Ki for human recombinant AKR1B1 expressed in Escherichia coli BL21(DE3)pLysS assessed as apparent dissociation constant for ESI complex
Procedure, shortened: (§2)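 AKR1B1 rates measured at varied L-idose concentrations with and without several inhibitor concentrations, then Lineweaver–Burk analysis. […] Tight binders fitted with the Morrison equation, KM for L-idose taken as 3.8 mM. At least three independent experiments.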

[4] = target: T3, Tyrosine-protein phosphatase non-receptor type 2 (Homo sapiens, UniProt P17706); assay: Inhibition of N-terminal polyHis-tagged human recombinant TC-PTPb (1 to 415 residues) expressed in Escherichia coli BL21(DE3)pLysS
T3 sequence (P17706 whole entry): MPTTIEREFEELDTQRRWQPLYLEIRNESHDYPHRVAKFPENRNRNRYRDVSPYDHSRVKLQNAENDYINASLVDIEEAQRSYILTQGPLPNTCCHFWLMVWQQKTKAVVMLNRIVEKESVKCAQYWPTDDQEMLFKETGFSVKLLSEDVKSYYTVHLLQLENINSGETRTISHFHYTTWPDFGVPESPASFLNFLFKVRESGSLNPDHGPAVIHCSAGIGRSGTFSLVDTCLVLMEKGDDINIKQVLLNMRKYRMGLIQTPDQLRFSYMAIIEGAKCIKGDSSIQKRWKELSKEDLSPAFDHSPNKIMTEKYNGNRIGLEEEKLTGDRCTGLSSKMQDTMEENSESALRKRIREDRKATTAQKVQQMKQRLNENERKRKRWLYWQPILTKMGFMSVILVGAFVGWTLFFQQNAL

Homo sapiens = species on record: Homo sapiens; assay: Selectivity index, ratio of IC50 for inhibition of N-terminal polyHis-tagged human recombinant TC-PTPb (1 to 415 residues) expressed in Escherichia coli BL21(DE3)pLysS to IC50 for inhibition of N-terminal polyHis-tagged human PTP1B1 (1 to 303 residues) expressed in Escherichia coli BL21(DE3)pLysS
[5] = target: T4, Tyrosine-protein phosphatase non-receptor type 1 (Mus musculus) (UniProt P35821); assay: Inhibition of PTP1B in mouse C2C12 cells assessed as increase in Akt phosphorylation by measuring increase in ratio of pAkt to Akt at 20 uM treated for 15 mins by western blot analysis; assay type: cell-based
T4 sequence (whole entry): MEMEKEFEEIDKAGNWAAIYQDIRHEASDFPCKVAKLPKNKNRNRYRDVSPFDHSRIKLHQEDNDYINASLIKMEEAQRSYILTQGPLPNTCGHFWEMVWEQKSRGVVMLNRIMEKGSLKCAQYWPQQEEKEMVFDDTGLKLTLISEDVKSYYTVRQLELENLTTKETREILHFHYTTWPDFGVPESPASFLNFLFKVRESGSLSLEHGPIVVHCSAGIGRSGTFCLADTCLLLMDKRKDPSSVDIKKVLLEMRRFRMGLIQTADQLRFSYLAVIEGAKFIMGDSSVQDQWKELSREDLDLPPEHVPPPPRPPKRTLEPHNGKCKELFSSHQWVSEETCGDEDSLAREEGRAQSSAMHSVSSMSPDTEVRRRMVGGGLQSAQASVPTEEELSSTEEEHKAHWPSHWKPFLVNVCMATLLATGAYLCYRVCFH
Procedure, shortened: (§3)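 C2C12 cells starved 24 h, then given 10 nM insulin, 20 µM compound, or both, for 15 min. Washed in cold PBS, lysed in 1X Laemmli buffer, run on SDS-PAGE, blotted to PVDF. Probed with antibodies to phospho-Akt and total Akt, with actin as loading control. Bands quantified; triplicate, mean ± SD (n = 3).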

[6] = target: T1, Aldo-keto reductase family 1 member B1; assay: Mixed non-competitive inhibition of human recombinant AKR1B1 expressed in Escherichia coli BL21(DE3)pLysS assessed as apparent dissociation constant for ESI complex using L-idose as substrate by secondary plot analysis; procedure, shortened: as §2
[7] = target: T1, Aldo-keto reductase family 1 member B1; assay: Reversible inhibition of human recombinant AKR1B1 expressed in Escherichia coli BL21(DE3)pLysS assessed as recovery of enzyme activity using L-idose as substrate measured after extensive dialysis by NADPH oxidation based absorbance analysis; set-up: scale not given: the % may be the effect or the level left
[8] = target: T5, Tyrosine-protein phosphatase non-receptor type 1 (Homo sapiens, UniProt P18031); assay: Non-competitive inhibition of N-terminal polyHis-tagged human PTP1B1 (1 to 303 residues) expressed in Escherichia coli BL21(DE3)pLysS assessed as apparent dissociation constant for ESI complex using pNPP as substrate by Lineweaver-Burk plot analysis
T5 sequence (P18031 whole entry): T2 sequence (whole entry)
Procedure, shortened: (§4)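 PTP1B initial pNPP hydrolysis rates measured at seven pNPP concentrations (0.5–25 mM) and at least three inhibitor concentrations, in triplicate. Data fitted to Michaelis–Menten; KM and Vmax dependence on inhibitor analysed by Lineweaver–Burk plots.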

[9] = target: T4, Tyrosine-protein phosphatase non-receptor type 1 (Mus musculus); assay: Inhibition of PTP1B in mouse C2C12 cells assessed as potentiation of insulin-induced Akt phosphorylation by measuring increase in ratio of pAkt to Akt at 20 uM treated for 15 mins in presence of insulin by western blot analysis; assay type: cell-based; procedure, shortened: as §3
[10] = target: T1, Aldo-keto reductase family 1 member B1; assay: Mixed non-competitive inhibition of human recombinant AKR1B1 expressed in Escherichia coli BL21(DE3)pLysS assessed as apparent dissociation constant for EI complex using L-idose as substrate by secondary plot analysis; procedure, shortened: as §2
C2C12 [11] = assay: Cytotoxicity against mouse C2C12 cells assessed as reduction in cell viability at 20 uM incubated for 24 hrs by MTT assay; assay type: toxicity, cell-based; conditions: c2c12, 24 h
Procedure, shortened: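 C2C12 myoblasts were differentiated for 96 h in DMEM with 2% horse serum, then held 24 h in complete medium with 20 µM compound, DMSO vehicle as control. MTT 0.5 mg/mL was added, cells lysed in DMSO, absorbance read, and values normalized to vehicle. Quadruplicate, mean ± SD (n = 4).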

[12] = target: T2, Tyrosine-protein phosphatase non-receptor type 1 (Homo sapiens); assay: Reversible inhibition of N-terminal polyHis-tagged human PTP1B1 (1 to 303 residues) expressed in Escherichia coli BL21(DE3)pLysS using pNPP as substrate pretreated with enzyme for 60 mins followed by 400-fold dilution with buffer containing substrate and measured after 15 mins by spectrophotometric analysis; conditions: time 75.0 min
Procedure, shortened: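 PTP1B incubated 60 min at 37 °C with saturating inhibitor, then diluted 400-fold into assay buffer containing 2.5 mM pNPP. Stopped after 15 min with 0.2 M KOH; absorbance read at 400 nm. Normalized to enzyme diluted with DMSO; mean ± SEM (n = 3).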

[13] = target: T5, Tyrosine-protein phosphatase non-receptor type 1; assay: Non-competitive inhibition of N-terminal polyHis-tagged human PTP1B1 (1 to 303 residues) expressed in Escherichia coli BL21(DE3)pLysS assessed as apparent dissociation constant for EI complex using pNPP as substrate by Lineweaver-Burk plot analysis; procedure, shortened: as §4
[14] = target: T5, Tyrosine-protein phosphatase non-receptor type 1; assay: Inhibition of N-terminal polyHis-tagged human PTP1B1 (1 to 303 residues) expressed in Escherichia coli BL21(DE3)pLysS using pNPP as substrate by spectrophotometric analysis; procedure, shortened: as §1
HLE = assay: Cytotoxicity against human HLE cells assessed as reduction in cell viability at 2 uM incubated for 24 to 48 hrs by MTT assay; assay type: toxicity, cell-based; conditions: time 24-48 hrs
Procedure, shortened: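 HLE lens epithelial B3 cells in MEM with 20% FBS at 37 °C, exposed 24 and 48 h to compound in 0.05% DMSO. Then 1 h in MTT 0.5 mg/mL in phosphate buffer pH 7.4, formazan dissolved in 0.04 N HCl/isopropanol, absorbance 563 nm. Mean ± SEM of eleven independent measurements; Student's t test versus untreated cells.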

C2C12 [15] = assay: Effect on total Akt protein expression in mouse C2C12 cells at 20 uM incubated for 15 mins by SDS-PAGE analysis; assay type: functional, cell-based; procedure, shortened: as §3
C2C12 [16] = assay: Insulin-mimetic activity in mouse C2C12 cells assessed as stimulation of 2-NBDG uptake at 20 uM pretreated with compound for 15 mins followed by 2-NBDG addition and measured after 3 hrs by flow cytometry; assay type: functional, cell-based; conditions: time 195.0 min
Procedure, shortened: (§5)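 C2C12 cells serum-starved 24 h, then 15 min with 10 nM insulin, 20 µM compound, or both. Washed, then 3 h in starvation medium containing 40 µM 2-NBDG. Trypsinized, washed, and fluorescence measured by flow cytometry. Quadruplicate; mean fluorescence ± SD.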

C2C12 [17] = assay: Insulin-mimetic activity in mouse C2C12 cells assessed as stimulation of 2-NBDG uptake at 20 uM pretreated with compound and insulin for 15 mins followed by 2-NBDG addition and measured after 3 hrs by flow cytometry; assay type: functional, cell-based; conditions: time 195.0 min; procedure, shortened: as §5
C2C12 [18] = assay: Effect on total Akt protein expression in mouse C2C12 cells at 20 uM incubated for 15 mins in presence of insulin by SDS-PAGE analysis; assay type: functional, cell-based; procedure, shortened: as §3
[19] = target: T1, Aldo-keto reductase family 1 member B1; assay: Inhibition of AKR1B1 in human HLE cells assessed as inhibition of glucose-induced sorbitol accumulation at 2 uM incubated for 24 hrs in presence of glucose; assay type: cell-based
Procedure, shortened: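 HLE cells held 24 h in 75 mM D-glucose with or without 2 µM compound; 10 µM sorbinil as reference. Lysates from freeze/thaw and 10,000 × g spin were treated with perchloric acid and neutralized with KOH. Sorbitol assayed and expressed as nmol/mg protein (Bradford). Mean ± SEM of six measurements; one-way ANOVA with Tukey.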

IC50 [1]	Activity [2]	Ratio Ki [3]	IC50 [4]	inhibition [5]	Ki [6]	Activity [7]	Ki [8]	inhibition [9]	Ki [10]	inhibition [12]	Ki [13]	IC50 [14]	SMILES	Activity (C2C12 [11])	other results
38.2 µM	99.8%												O=C(O)CCN1C(=O)/C(=C/c2ccc(OCCCc3ccccc3)cc2)SC1=S		
0.26 µM	79%												O=C(O)CN1C(=O)/C(=C/c2ccc(OCCCc3ccccc3)cc2)SC1=S		
0.05 µM	81%												O=C(O)CN1C(=O)/C(=C/c2cccc(OCCCc3ccccc3)c2)SC1=S		
2.1 µM	77%												O=C(O)CCN1C(=O)/C(=C/c2cccc(OCCCOc3ccccc3)c2)SC1=S		
0.33 µM		2	193 µM	inactive	0.41 µM	> 90%	17.5 µM	inactive	1.3 µM	Active	12.1 µM	4 µM	O=C(O)CN1C(=O)/C(=C/c2ccc(OCCCCc3ccccc3)cc2)SC1=S	Non-Toxic	Ratio IC50 (Homo sapiens): 48
0.06 µM		2	9 µM	Active	0.03 µM	> 90%	4.3 µM	Active	0.08 µM	Active	4.6 µM	4.3 µM	O=C(O)CN1C(=O)/C(=C/c2cccc(OCCCCc3ccccc3)c2)SC1=S	Non-Toxic	Activity (HLE): Non-Toxic; Activity (C2C12 [15]): inactive; Activity (C2C12 [16]): Active; Activity (C2C12 [17]): Active; Activity (C2C12 [18]): inactive; inhibition [19]: Active
